Measured values taken from ChEMBL document CHEMBL1153041, “Design, synthesis and biological evaluation of 2H-benzo[b][1,4] oxazine derivatives as hypoxia targeted compounds for cancer therapeutics” (Bioorg Med Chem Lett, 2009).
Active and inactive are the calls of the source. The rule behind the calls is not given here.

How the values were obtained:
HepG2 [1] = assay: Cytotoxicity against human HepG2 cells assessed as cell survival under normoxic condition at 50 uM after 24 hrs by clonogenic assay relative to control; type: functional; conditions: HepG2, 24 h, read-out: Survival
In short: (§1)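 HepG2 in RPMI 1640 + 10% FBS, 3.5 × 10^3 cells/well, allowed 24 h growth at 37 °C. Vehicle (0.1% DMSO) or drug then applied, with 10 days incubation under normoxia (5% CO2, 37 °C). Fixed in 10% acetic acid, stained with crystal violet. Colonies >50 μm were counted visually in three random 1-mm × 1-mm grids, relative to controls; Mann–Whitney test.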

HepG2 [2] = assay: Cytotoxicity against human HepG2 cells assessed as cell survival under normoxic condition at 10 uM […] by clonogenic assay relative to control; type: functional; conditions: read-out: Survival; in short: as §1
HepG2 [3] = assay: Cytotoxicity against human HepG2 cells in hypoxic condition after 48 hrs by MTT assay; type: functional, cell-based
In short: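 HepG2 cells (passage 2, RPMI 1640 + 10% FBS) given drug or 0.1% DMSO vehicle in log phase. 22 h normoxia, then 2 h hypoxia (1% O2, 5% CO2, 94% N2, 37 °C) in a glove chamber checked by methylene blue indicator, then 24 h reoxygenation. MTT read at 48 h; parallel normoxic duplicate plate.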

HepG2 [4] = assay: Cytotoxicity against human HepG2 cells assessed as assessed as cell survival under hypoxic condition at 50 uM after 24 hrs by clonogenic assay; type: functional; conditions: HepG2, 24 h, read-out: Survival
In short: (§2)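 HepG2 in RPMI 1640 + 10% FBS, 3.5 × 10^3 cells/well, grown 24 h at 37 °C normoxic, then exposed to vehicle (0.1% DMSO) or drug. Hypoxia 1% O2/5% CO2/94% N2 at 37 °C for 5 h in glove chamber, then reoxygenated (5% CO2, 37 °C) for the rest of 10 days. Acetic acid fixation, crystal violet stain. Colonies >50 μm counted in three random 1-mm grids, expressed relative to controls; Mann–Whitney test.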

HepG2 [5] = assay: Cytotoxicity against human HepG2 cells in normoxic condition after 48 hrs by MTT assay; type: functional, cell-based
In short: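 HepG2 cells (passage 2 from frozen stock) in RPMI 1640 with 10% FBS, dosed during log-phase growth with drug or vehicle (0.1% DMSO). Normoxic incubation at 37 °C, 5% CO2 for 48 h, then MTT read-out. Duplicate plates split from the same stock cells.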

HepG2 [6] = assay: Cytotoxicity against human HepG2 cells assessed as cell survival under hypoxic condition at 10 uM after 24 hrs by clonogenic assay; type: functional; conditions: HepG2, 24 h, read-out: Survival; in short: as §2
HepG2 [7] = assay: Down regulation of hypoxia inducible VEGF gene expression in human HepG2 cells at 20 uM by RT-PCR; type: functional, cell-based
In short: (§3)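 Total RNA extracted with TRIzol, then quantitative RT-PCR: 50 °C 2 min, 95 °C 10 min, 40 cycles of 95 °C 15 s / 60 °C 1 min, with melting curves. Ct normalized to GAPDH; treated-minus-control ΔCt converted by 2^ to relative expression.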

HepG2 [8] = assay: Cytotoxicity against human HepG2 cells assessed as cell survival under normoxic condition assessed as cell survival at 100 uM after 24 hrs by clonogenic assay relative to control; type: functional; conditions: HepG2, 24 h, read-out: Survival; in short: as §1
HepG2 [9] = assay: Cytotoxicity against human HepG2 cells assessed as cell survival under hypoxic condition at 100 uM after 24 hrs by clonogenic assay relative to control; type: functional; conditions: HepG2, 24 h, read-out: Survival; in short: as §2
HepG2 [10] = assay: Cytotoxicity against human HepG2 cells assessed as cell survival under hypoxic condition at 25 uM after 24 hrs by clonogenic assay relative to control; type: functional; conditions: HepG2, 24 h, read-out: Survival; in short: as §2
HepG2 [11] = assay: Down regulation of hypoxia inducible P21 gene expression in human HepG2 cells at 20 uM by RT-PCR; type: functional, cell-based; in short: as §3
HepG2 [12] = assay: Cytotoxicity against human HepG2 cells assessed as cell survival under hypoxic condition at 400 uM after 24 hrs by clonogenic assay relative to control; type: functional, cell-based; conditions: in the assay text read “normoxic” for “hypoxic”
HepG2 [13] = assay: Down regulation of hypoxia inducible HIF1alpha gene expression in human HepG2 cells at 20 uM by RT-PCR; type: functional, cell-based; in short: as §3
HepG2 [14] = assay: Cytotoxicity against human HepG2 cells assessed as cell survival under normoxic condition at 25 uM after 24 hrs by clonogenic assay relative to control; type: functional; conditions: HepG2, 24 h, read-out: Survival; in short: as §1
[15] = Homo sapiens, HepG2, 48 h, read-out: IC50

O=[N+]([O-])c1ccc2c(c1)N=C(c1ccc(Cl)cc1)CO2
viability at 50 µM (HepG2 [1]): -11%
viability at 10 µM (HepG2 [2]): 10%
IC50 (HepG2 [3]; [15]): 20 µM
viability at 50 µM (HepG2 [4]): -83%
IC50 (HepG2 [5]; [15]): 78 µM
viability at 10 µM (HepG2 [6]): -28%

Cc1ccc2c(c1)N=C(c1ccc(F)cc1)CO2
IC50 (HepG2 [3]; hepg2): Not Active
IC50 (HepG2 [5]; hepg2): Not Active

Cc1ccc(C2=Nc3ccc(Cl)cc3OC2)cc1
IC50 (HepG2 [3]; [15]): 10 µM
IC50 (HepG2 [5]; hepg2): Not Active

Cc1ccc2c(c1)N=C(c1ccc(Cl)cc1)CO2
Activity (HepG2 [7]): Active
viability at 100 µM (HepG2 [8]): 10%
viability at 50 µM (HepG2 [1]): 3%
viability at 100 µM (HepG2 [9]): -90%
IC50 (HepG2 [3]; [15]): 87 µM
viability at 25 µM (HepG2 [10]): -31%
viability at 50 µM (HepG2 [4]): -65%
Activity (HepG2 [11]): Active
Activity (HepG2 [12]): Not toxic
Activity (HepG2 [13]): Active
viability at 25 µM (HepG2 [14]): 5%

Cc1ccc(C2=Nc3cc(F)ccc3OC2)cc1
IC50 (HepG2 [3]; [15]): 100 µM
IC50 (HepG2 [5]; hepg2): Not Active

c1ccc(C2=Nc3ccccc3OC2)cc1
IC50 (HepG2 [3]; [15]): 10 µM
IC50 (HepG2 [5]; [15]): 87 µM
viability at 10 µM (HepG2 [6]): -71%

Clc1ccc(C2=Nc3ccc(Cl)cc3OC2)cc1
IC50 (HepG2 [3]; [15]): 28 µM
IC50 (HepG2 [5]; [15]): 88 µM

Clc1ccc2c(c1)N=C(c1ccccc1)CO2
IC50 (HepG2 [3]; [15]): 30 µM
IC50 (HepG2 [5]; [15]): 78 µM
